For one assay, the system named is MT4. Briefly: Cytotoxicity against human MT4 cells after 96 hrs. Conditions: MT4, 96 h. In kind it is functional, cell-based.
The nature of assay [1]: Selectivity ratio of IC50 for human CRL7065 to MIC for Staphylococcus aureus ATCC 25923. Type of assay: functional.
The test system of the next assay is Staphylococcus aureus. Briefly: Antibacterial activity against Staphylococcus aureus ATCC 25923 after 20 hrs by doubling dilution method. Type of assay: functional. Conditions: ATCC 25923, 20 h. The method, boiled down:
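Broth doubling-dilution in 96-well format: overnight nutrient-broth cultures (37 °C) adjusted to about 10^5 cells/mL; compound stocks in EtOH diluted 2-fold across wells in culture suspension. After 20 h at 37 °C in moist atmosphere, thiazolyl blue tetrazolium added, 4 h further incubation; living bacteria seen as violet turbid wells; MIC read as lowest inhibitory concentration.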

The test system of a further assay is HepG2. Briefly: Cytotoxicity against human HepG2 cells after 96 hrs. Type of assay: functional, cell-based. Conditions: HepG2, 96 h.
For a further assay, the system named is DU-145. Briefly: Cytotoxicity against human DU145 cells after 96 hrs. In kind it is functional, cell-based. Conditions: DU-145, 96 h.

Converted amounts (≈) assume the structure as drawn.

The IC50 is the concentration that inhibits the measured activity by half. Read a low IC50 as greater potency. By MIC is commonly meant the lowest concentration that inhibits growth of the organism. Read a high MIC as a less susceptible organism.

With `CC(C)C(=O)c1c(O)c([C@H](C2=C(O)C(C)(C)C(=O)C(C)(C)C2=O)C(C)C)c2c3c1OC(C)(C)C[C@H]3[C@H]1C(C)(C)C(=O)C(C)(C)[C@@]1(O)O2` (relative stereo), the IC50 was determined as 2.1 µM in the assay on MT4, 4 µM in the assay with HepG2 and 3 µM in the assay with DU-145. In addition, the Ratio in assay [1] stood at 35. It took 0.38 µM (≈ 0.248 µg/mL) to inhibit growth in the assay with Staphylococcus aureus (MIC).

As for `C=C1CC[C@]2(C)OC3=C(C(=O)C(C)(C)C(=O)C3(C)C)[C@@H](C(C)C)[C@@H]2[C@H]1C1CCCC1(C)C` (relative stereo), in the assay with MT4, the 50% inhibitory concentration (IC50) is greater than 100 µM. Besides, in the assay with Staphylococcus aureus, the minimal inhibitory concentration (MIC) was greater than 560 µM.

`CC(C)[C@@H]1C[C@@]2(CC[C@]3(C(C)C)C[C@H]23)OC2=C1C(=O)C(C)(C)C(=O)C2(C)C` (relative stereo) displayed an IC50 in the assay with MT4 of 41.4 µM. The same compound had a minimal inhibitory concentration (MIC) in the assay with Staphylococcus aureus greater than 560 µM.

Consider `CC[C@@]1(O)C(=O)OCc2c1cc1n(c2=O)Cc2cc3ccccc3nc2-1` [CAMPTOTHECIN], for which the IC50 in the assay on HepG2 was determined as 0.02 µM; with DU-145, 0.015 µM.

`O=C(N[C@H](CO)[C@H](O)c1ccc([N+](=O)[O-])cc1)C(Cl)Cl` [CHLORAMPHENICOL]: the MIC with Staphylococcus aureus worked out at 4 µM (≈ 1.29 µg/mL).

On to `COc1cc([C@@H]2c3cc4c(cc3[C@@H](O[C@@H]3O[C@@H]5CO[C@@H](C)O[C@H]5[C@H](O)[C@H]3O)[C@H]3COC(=O)[C@H]23)OCO4)cc(OC)c1O` [ETOPOSIDE], for which the IC50 with MT4 was 0.09 µM; in the assay on HepG2, 4 µM; in the assay on DU-145, 3 µM.

Regarding `CC(C)C(=O)c1c(O)c([C@H](C2=C(O)C(C)(C)C(=O)C(C)(C)C2=O)C(C)C)c(O)c([C@H](C2=C(O)C(C)(C)C(=O)C(C)(C)C2=O)C(C)C)c1O` [MYRTUCOMMULONE A], the IC50 in the assay on MT4 is 4.7 µM; in the assay on HepG2, 6 µM; in the assay with DU-145, 5 µM. For the same compound, the minimum inhibitory concentration (MIC) against Staphylococcus aureus is 2.2 µM (≈ 1.47 µg/mL).

For the origin of these results see ChEMBL document CHEMBL2010749, “Cytotoxic phloroglucinols from the leaves of Myrtus communis” (J Nat Prod, 2012).
